CendR NRP1 mod: alters CendR peptide binding to human NRP-1 | inhibition, % at 25 µM | 360,000 compounds, 0.85% hits | AID 602438 | FAM-RPARPAR peptide binding to NRP-1, fluorescence polarization | O14786;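 active means inhibition or corrected inhibition above about 18%, plus a signal ratio from 0.5 to 1.5, limit read from the data, passing the limit was not always enough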
PLC-gamma1 inh: inhibitors of human phospholipase C gamma1 | P19174 | purified PLC-gamma1, fluorogenic substrate, fluorescence | inhibition, % at 12.2 µM | 370,000 compounds, 0.84% hits | AID 720700; in the data active means inhibition above about 9.5%
Tn7 DDE FP: disrupts Tn7 cyclic peptide binding to fibrin D-Dimer-E complex; 370,000 compounds, 0.13% hits; P02675; inhibition, % at 8.3 µM; AID 720508; FP displacement of FITC-Tn7 peptide from fibrin DD(E); 0% = median of compound wells per plate;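 active means inhibition above the mean of compounds falling within the control limits plus 3 SD of them, cut at about 14% in these data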;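 further: 0% = plate median of compound wells and 100% = 10 µM Aha-Tn7 peptide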
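Measure: % inhibition scaled between sample-field median and high-control FP; Test system: human fibrin DD(E); Quantity: 2 µM final DD(E) protein; Doses: one dose, 8.3 µM nominal; Schedule: compound with protein 10 min, then 3 h after probe, room temperature; Detection: fluorescence polarization; Medium: Tris buffer with calcium and detergent, pH 7.8.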
Tn6 DDE FP: inhibitors of Tn6 peptide binding to human fibrin DD(E); P02675; Fibrin DD(E) TRITC-Tn6 fluorescence polarization displacement; inhibition, % at 8.3 µM; 370,000 compounds, 0.21% hits; AID 720509;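 active means inhibition above a per-campaign cutoff: mean of compounds within control limits plus 3 SD, cut at about 15% in these data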;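 further: 0% = median of all compound wells on the plate and 100% = blocking peptide control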
PLCb3 inh: blocks human PLC-beta3 enzyme activity; Q01970; 370,000 compounds, 0.18% hits; AID 720704; Purified PLC-beta3, fluorogenic substrate, fluorescence; inhibition, % at 12.2 µM; in the data active means inhibition above about 11%;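 further: 0% = median of compound wells on plate and 100% = full blocker control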
proKLK7 act: proKLK7 (human) activation, primary screen; purified proKLK7, EDANS-DABCYL substrate fluorescence; 100% is mature enzyme control, 0% vehicle; AID 652039; P49862; 370,000 compounds, 0.9% hits; activation, % at 7 µM;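 active means activation above the mean of all tested compounds plus 3 SD, computed per campaign excluding outliers beyond control limits, cut at about 13% in these data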
Target sequence (P49862 whole entry, looked up): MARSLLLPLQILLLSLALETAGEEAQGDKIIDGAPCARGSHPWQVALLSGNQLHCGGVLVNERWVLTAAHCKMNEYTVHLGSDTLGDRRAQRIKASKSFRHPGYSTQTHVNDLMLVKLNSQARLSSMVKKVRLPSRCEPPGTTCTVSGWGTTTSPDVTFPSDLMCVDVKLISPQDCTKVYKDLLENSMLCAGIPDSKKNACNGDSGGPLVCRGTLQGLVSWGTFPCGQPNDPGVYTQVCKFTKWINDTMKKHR
Numbers without * were called inactive; i = inactive; . = not tested or not shown; ! = not active in a repeat. Only some compounds are listed: those with a hit (about 3% of all), similar ones and a draw of the others.

SMILES | CendR NRP1 mod | PLC-gamma1 inh | Tn7 DDE FP | Tn6 DDE FP | PLCb3 inh | proKLK7 act
CSc1ccccc1C(=O)N1CCC(CCC(=O)NCc2ccc(F)cc2)CC1 | 31* | 0 | -12 | 0 | -2 | 0
CC1C(=O)Nc2ccc(S(=O)(=O)NCCc3ccc(Cl)cc3)cc2NC1=O (stereo unspecified) | 24* | 1 | 5 | -4 | -7 | 1
CC(OC(=O)c1cc2c(s1)CCCCC2)C(=O)NC(N)=O (stereo unspecified) | -3 | 0 | 4 | -1 | 0 | -1
CC(=O)Nc1nc(COc2ccccc2)cs1 | 0 | 5 | 0 | -5 | 7 | 0
CCC(=O)N1CCc2cc(Br)c(S(=O)(=O)NCCCN(CC)Cc3ccccc3)cc21 | . | -2 | 2 | 3 | 1 | 0
c1ccc2c(c1)CCCN2Cc1nnnn1CC1CCCO1 (stereo unspecified) | 24* | -45 | 5 | 8 | -58 | -1
COc1cc(C(=O)N/N=C/c2ccc(OC(=O)c3cccc(C)c3)cc2)ccc1O | 7 | 16* | 3 | -16 | 3 | 0
COc1ccc(OC)c(NC(=O)c2sc3nc(Cc4ccccc4)cc(C(F)(F)F)c3c2N)c1 | 24* | -1 | -1 | 1 | -3 | 0
N#CC1C(C#N)N2CCCN2C1c1ccc(Br)cc1 (stereo unspecified) | 31* | -9 | 1 | 0 | -16 | 0
CC(C)(C)c1ccc(C(=O)Nc2cc(Cl)ccc2-c2nn[nH]n2)cc1 | . | -2 | -4 | -2 | -11 | .
CCOc1ccc(C(=O)Nc2ccc3c(c2)OCCO3)cc1OC | 15 | 2 | 0 | 3 | 2 | 0
CCOC(=O)CCc1c(C)nc2ncnn2c1C | -3 | 3 | -3 | -8 | 2 | 0
COC(=O)[C@H](C(C)C)N(Cc1cn(Cc2ccc(C)cc2)nn1)S(=O)(=O)c1ccc(F)cc1Br | . | 2 | 2 | -7 | 4 | 0
Cc1ccc(/C=N/NC(=O)c2nnn(-c3nonc3N)c2C)o1 | 20* | -1 | 7 | 11 | -3 | 0
COc1ccc2nc(C)cc(C(=O)O)c2c1 | 2 | -136 | -3 | 4 | -160 | 5
COCCCn1c(SCC(=O)NC2CCS(=O)(=O)C2)nnc1-c1ccc(Cl)cc1 (stereo unspecified) | 23* | -2 | 1 | 1 | -4 | 0
N#Cc1ccccc1OCC(=O)OCC(=O)N1CCCC1 | 19* | 2 | -4 | -6 | 1 | 0
O=S(=O)(c1ccccc1)c1cnc2ccccc2c1 | 26* | 1 | -4 | 0 | 7 | -1
O=C1CCCN1CCc1cccc2ccccc12 | 23* | 6 | 1 | 4 | 5 | 0
COc1ccc(/C=C(/NC(=O)c2ccccc2)C(=O)N2CCCCC2)cc1OC | 28* | -2 | 1 | 1 | -6 | 0
C#CCOCCOCCOCCNc1nc(N2CCN(C(=O)CCCCCCCCCCNC(=O)[C@H](CO)n3cc(CCCSC)nn3)CC2)nc(N2CCN(C(=O)CCCCCCCCCCNC(=O)[C@H](CCCN=C(N)N)n3cc(C[C@@H](C)CC)nn3)CC2)n1 | 25* | . | . | . | . | .
CC(C)Nc1ccc(Nc2ccnc3cc4ccccc4cc23)cc1 | 7 | -5 | 3 | -2 | 0 | 2
O=C(N/N=C/c1cccc([N+](=O)[O-])c1)c1ccc2c(c1)OCCO2 | 6 | 0 | 7 | 0 | 1 | -1
Cc1nc2c3cc(F)ccc3n(Cc3ccccc3)c2s1 | -12 | 0 | -5 | -8 | -2 | 0
C(=Cc1nc2ccccc2o1)c1ccc2c(c1)OCO2 | 26* | -58 | -4 | 2 | -62 | -19
SMILES | CendR NRP1 mod | PLC-gamma1 inh | Tn7 DDE FP | Tn6 DDE FP | PLCb3 inh | proKLK7 act
CCc1ccc(N2C(=O)CN(CC(=O)OC)C2=S)cc1 | 5 | 2 | 1 | -2 | 8 | -1
COc1ccc(-c2cc(-c3nnc(SCC(=O)Nc4nccs4)n3N)[nH]n2)cc1 | . | 3 | -2 | 1 | 3 | 0
COc1ccc(OC)c(NC(=O)C2CC(=O)N(c3ccc(Br)cc3)C2)c1 (stereo unspecified) | 26* | 0 | 6 | -3 | 0 | 0
COc1ccccc1C(=O)N1CCN(Cc2ccc3c(c2)OCO3)CC1 | 1 | 1 | -6 | 4 | 2 | 0
O=c1c2[nH]cnc2n(-c2ccccc2)c(=O)n1Cc1ccccc1 | -8 | -4 | 5 | 1 | -7 | 0
CCOC(=O)[C@]12CCCC=C1N(Cc1ccc(OC)cc1)C(=O)[C@@H]2CC(=O)NCCCOC | . | 2 | -8 | -3 | 0 | 0
Cc1ccccc1NC(=O)c1sc2nc(N3CCOCC3)c3c(c2c1N)CCCC3 | 33* | i | 7 | -5 | i | -18
Cc1cc(C)cc(NC(=O)c2ccc(CSc3nnnn3C)cc2)c1 | 28* | 0 | 11 | 3 | -1 | 0
CC12CCC(O)CC1=CCC1C2CCC2(C)C1CCC21CCC(=O)O1 (stereo unspecified) | 6 | 0 | 0 | 0 | -1 | 0
C#CCOCCOCCOCCNc1nc(N2CCN(C(=O)CCCCCCCCCCNC(=O)Cn3cc(CCCCCN)nn3)CC2)nc(N2CCN(C(=O)CCCCCCCCCCNC(=O)[C@@H](CCC(=O)O)n3cc(CCCCCN)nn3)CC2)n1 | 21* | . | . | . | . | .
COc1cccc(CNC(=O)C2CCCN(c3ncccn3)C2)c1OC (stereo unspecified) | . | -10 | 2 | 8 | -9 | 0
CCN(CC)C(=O)COC(=O)c1cc(-c2ccc(OC)cc2)nc2ccccc12 | 8 | i | -10 | -7 | -12 | 0
CC(C)CNC(=O)/C=C/C=C/CCCC/C=C/c1ccc2c(c1)OCO2 | 25* | 1 | -5 | -4 | 1 | 0
Cc1ccc(C(=O)NN2C(=O)/C(=C/c3cn(C)c4ccccc34)SC2=S)cc1 | -36 | -2 | -4 | -2 | 0 | 0
CC(C)(C)c1ccc(S(=O)(=O)N(CCCN2CCOCC2)Cc2cccs2)cc1 | -1 | 10*! | 0 | 5 | 5 | 0
CC(=NNC(=S)N1CCCCC1)c1cccc(C)n1 | 9 | -15 | 7 | -1 | -16 | 1
O=C(NCCCc1ccccc1)OC1CCC12CCC(c1ccccc1)CC2 (stereo unspecified) | . | 0 | -1 | -8 | -1 | 0
CCOc1ccc(Oc2c(Cl)c(Br)nn(Cc3cccc4ccccc34)c2=O)cc1 | . | 2 | 0 | -9 | 2 | 0
COc1ccc(NC(=S)Nn2cnnc2)c(OC)c1 | 44* | -4 | 0 | 3 | -6 | 0
CCN1CCN(C(=S)Nc2ccc3nc(N4CCN(CC)CC4)cc(C)c3c2)CC1 | -6 | -226 | 2 | -2 | -269 | 8
